Screening data from PubChem.
ABCB6 inh MLPCN = inhibitors of human ABC transporter ABCB6; Q9NP58; K562-ABCB6 porphyrin accumulation, flow cytometry, 1 h; active compounds read low; fluorescence ratio to DMSO, % at 10 µM; hit rate 0.19% among 360,000; AID 602162;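 active = fluorescence ratio to DMSO below 75%, the collection mean minus 3 SD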;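 note: signal is porphyrin accumulated inside mitochondria; 100% equals median channel fluorescence of DMSO control wells; lower ratio means ABCB6 inhibition with less porphyrin fluorescence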
AHR activator = human AHR activation | P35869 | AHR-responsive luciferase reporter cells, luminescence | activation, % at 5 µM | hit rate 2.5% among 320,000; in the data active = activation above about 47%;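 note: 0% = vehicle wells and 100% = reference agonist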
Target sequence (P35869 whole entry, looked up): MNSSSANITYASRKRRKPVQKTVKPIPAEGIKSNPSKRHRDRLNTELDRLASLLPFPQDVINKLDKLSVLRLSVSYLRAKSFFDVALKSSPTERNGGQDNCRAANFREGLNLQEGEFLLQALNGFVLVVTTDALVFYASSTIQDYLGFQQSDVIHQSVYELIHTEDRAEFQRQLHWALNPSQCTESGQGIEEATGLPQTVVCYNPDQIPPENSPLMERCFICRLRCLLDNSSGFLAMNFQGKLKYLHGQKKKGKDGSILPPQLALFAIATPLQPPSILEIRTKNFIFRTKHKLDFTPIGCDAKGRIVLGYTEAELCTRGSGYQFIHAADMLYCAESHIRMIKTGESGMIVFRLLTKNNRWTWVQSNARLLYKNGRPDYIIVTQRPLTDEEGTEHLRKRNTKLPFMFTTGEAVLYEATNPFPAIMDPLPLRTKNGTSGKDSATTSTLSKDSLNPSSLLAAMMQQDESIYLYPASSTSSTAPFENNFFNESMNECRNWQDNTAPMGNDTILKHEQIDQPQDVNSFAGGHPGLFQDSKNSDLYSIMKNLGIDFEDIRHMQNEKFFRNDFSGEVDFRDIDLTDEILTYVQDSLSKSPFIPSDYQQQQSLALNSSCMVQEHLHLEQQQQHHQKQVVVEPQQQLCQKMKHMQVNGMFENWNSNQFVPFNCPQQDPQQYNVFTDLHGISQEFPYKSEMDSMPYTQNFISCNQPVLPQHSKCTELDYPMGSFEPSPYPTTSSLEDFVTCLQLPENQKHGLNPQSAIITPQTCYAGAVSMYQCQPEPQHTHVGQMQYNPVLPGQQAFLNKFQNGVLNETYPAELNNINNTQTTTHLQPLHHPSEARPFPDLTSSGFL
FXN GAA850 act = frataxin GAA850 promoter activation | HEK293 lucGAA850 FXN promoter luciferase reporter, 24 h; percent of 10 µM SAHA response | activation, % at 6 µM | hit rate 0.56% among 360,000 | AID 540364;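 active = activation above the average of all compounds screened plus 3 SD, cutoff fixed separately per campaign, cut at about 7.5% in these data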;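 note: 0% = DMSO wells and 100% = 10 µM SAHA wells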
STAT3 act-1 = STAT3 signaling activation; activation (% of control), % at 5.6 µM; hit rate 0.91% among 190,000; U3A cells, IL-6 STAT3-luciferase reporter, luminescence; 100% = signal with IL-6 EC80 alone;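 active = activation above the screen-wide mean of compound activation plus 3 SD, cut at about 130% in these data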;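 note: 0% = background luminescence of wells with medium and substrate only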
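Test system: STAT3-luciferase reporter U3A cells; Detection: reporter luminescence signal; Times: 1 h compound pre-exposure, 6 h IL-6 stimulation, 37 °C; Benchmarks: IL-6-only high control; Also added: IL-6 stimulus at 33 ng/mL final.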
STAT3 act-2 = STAT3 activation, confirmation assay. shares compounds with STAT3 act-1. hit rate 64% among 1,200. potentiation (% of control), % at 5.7 µM. U3A STAT3-luciferase reporter, IL-6 potentiation, luminescence; U3A cells lack STAT1; 100 means same as IL-6 alone;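 active = percent activation of the STAT3 luciferase reporter above a set limit taken from the earlier primary screen, cut at about 130% in these data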;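 note: 0% = background signal of medium plus substrate and 100% = median of IL-6 with DMSO wells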
NFkB act 2 = activates NF-kappaB, counter-screen to STAT3 activators. shares compounds with STAT3 act-1. human cells, NF-kappaB reporter activation. activation (% of control), % at 5.7 µM. hit rate 11% among 1,200. AID 1309; in the data active = activation above about 120%;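 note: reporter induced by TNF-alpha stimulation; 100% = median of stimulated DMSO wells and 0% = no signal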
STAT1 act = STAT1 activation in STAT3 activator counter-screen; NIH 3T3 STAT1-luciferase reporter, IFN-gamma, luminescence; activation (% of control), % at 5.7 µM; AID 1318; hit rate 13% among 1,200; shares compounds with STAT3 act-1;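 active = activation above the solvent-only control well mean plus 3 SD, set per screening run, cut at about 120% in these data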;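 note: 100% = IFN-gamma with DMSO median signal so 100% means no change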
An asterisk follows results filed as active; / = no result shown. In the library only some 3.3% were active in any assay of this set; here they are far more common.

SMILES | ABCB6 inh MLPCN | AHR activator | FXN GAA850 act | STAT3 act-1 | STAT3 act-2 | NFkB act 2 | STAT1 act
Cc1cccc(Nc2nc(NCc3ccco3)nc(N3CCOCC3)n2)c1 | 101 | 10 | 2 | 86 | / | / | /
CN1c2ccsc2C(O)=C(C(=S)Nc2ccc(F)c(Cl)c2)S1(=O)=O | 103 | 14 | 3 | 142* | 102 | 105 | 97
Cc1nnc(SCc2nc3ccccc3s2)n1-c1ccccc1 | 115 | 24 | 7 | 147* | 149* | 113 | 134*
Cc1cccc(-n2nc(CC#N)c(C#N)c2N)c1 | 104 | 14 | 1 | 110 | / | / | /
Nc1nc2ccc(Cl)cc2o1 | 100 | / | 1 | / | / | / | /
CCn1c(SCc2nc3ccccc3s2)nnc1-c1ccccc1 | 111 | 12 | 7 | 171* | 145* | 117 | 134*
O=C1c2cccc3cccc(c23)C(=O)N1c1ccccc1Cl | 99 | 7 | 4 | / | / | / | /
O=C(CSc1ncnc2sc3c(c12)CCC3)Nc1ccccc1C(=O)O | 91 | 4 | 2 | / | / | / | /
CCOc1ccccc1-c1n[nH]c(=S)o1 | 98 | 30 | 2 | 173* | 156* | 104 | 96
O=C(CC(Nc1cccc(Cl)c1Cl)C(=O)O)c1ccccc1 (stereo not drawn) | 104 | 10 | 2 | 140* | 149* | 107 | 115
O=C(NN=C1CCCC1)c1ccccc1OCCOc1ccccc1 | 101 | 31 | 4 | 115 | / | / | /
COc1ccc(C)cc1-n1nnnc1SCc1nc2ccccc2s1 | 95 | 34 | 6 | 147* | 144* | 119 | 128*
Oc1cccc(C2c3[nH]c4ccccc4c3CCN2Cc2ccc3c(c2)CCO3)c1 (stereo not drawn) | 104 | 15 | 0 | 141* | 142* | 104 | 94
C=CCSc1nc(N)c(C(=O)Nc2ccccc2)cc1C#N | 108 | -8 | 4 | 82 | / | / | /
O=C(O)CCc1n[nH]c(=S)[nH]c1=O | 91 | -1 | -1 | 98 | / | / | /
Cc1sc(NC(=O)c2cc(-c3ccc(Cl)cc3)nc3ccccc23)c(C(N)=O)c1C | 97 | 23 | 2 | 92 | / | / | /
OC[C@@H]1CN(Cc2ccc(F)cc2)C[C@H](n2cnc3c(NCc4ccc(F)cc4)ncnc32)O1 | 96 | / | 2 | / | / | / | /
COc1ccc(-n2nnnc2SCc2nc3ccccc3s2)cc1 | 110 | 15 | 2 | 146* | 138* | 125* | 142*
Cc1occc1C(=O)N1CCCC(N2CCN(c3cccc(Cl)c3)CC2)C1 (stereo not drawn) | 93 | 6 | 0 | / | / | / | /
NS(=O)(=O)c1ccc(CCNc2nc3c(-c4cccc(F)c4)nnn3c3ccccc23)cc1 | 94 | 37 | 2 | 137* | 144* | 98 | 110
COc1ccc(/C=N/NC(=O)c2ccccc2Cl)cc1CSc1nc2ccccc2s1 | 97 | 2 | -2 | 96 | / | / | /
COc1ccc(-c2cc(C(F)(F)F)n3nc(N)nc3n2)cc1 | 107 | -8 | 3 | 94 | / | / | /
CCC(c1nnc(SCc2nc3ccccc3s2)n1Cc1ccccc1)N(C)C (stereo not drawn) | 105 | 25 | 2 | 152* | 141* | 117 | 117
CCN(CC(=O)NC1CCS(=O)(=O)C1)C(=O)c1cc(OC)c(OC)c(OC)c1 (stereo not drawn) | 92 | 1 | 1 | / | / | / | /
CCOC(=O)Cn1c(=O)c(-c2ccccc2NCc2ccccc2)nc2ccccc21 | 97 | 20 | -4 | 136* | 127 | 98 | 95
O=C(CN1CCN(C(=O)c2ccccc2F)CC1)Nc1ccc(Br)cc1 | 89 | 56* | -2 | 109 | / | / | /
CCc1nc2cccnc2n1-c1ccc(CC(=O)NC(C)CC)cc1 (stereo not drawn) | 95 | / | 0 | / | / | / | /
CCOC(=O)C(=NO)C1=CSC2=NNC(C)(C)N12 | 91 | / | 7 | / | / | / | /
COc1cc(C(=O)NC2=NCCS2)cc(OC)c1OC | 86 | 28 | -2 | 96 | / | / | /
